In ChEMBL document CHEMBL1649423, “Inhibition of lymphoid tyrosine phosphatase by benzofuran salicylic acids” (J Med Chem, 2011):

Assays:
[1] = molecular target: T1, Tyrosine-protein phosphatase non-receptor type 1 (Homo sapiens, UniProt P18031); test: Inhibition of PTP1B
T1 sequence (P18031 whole entry): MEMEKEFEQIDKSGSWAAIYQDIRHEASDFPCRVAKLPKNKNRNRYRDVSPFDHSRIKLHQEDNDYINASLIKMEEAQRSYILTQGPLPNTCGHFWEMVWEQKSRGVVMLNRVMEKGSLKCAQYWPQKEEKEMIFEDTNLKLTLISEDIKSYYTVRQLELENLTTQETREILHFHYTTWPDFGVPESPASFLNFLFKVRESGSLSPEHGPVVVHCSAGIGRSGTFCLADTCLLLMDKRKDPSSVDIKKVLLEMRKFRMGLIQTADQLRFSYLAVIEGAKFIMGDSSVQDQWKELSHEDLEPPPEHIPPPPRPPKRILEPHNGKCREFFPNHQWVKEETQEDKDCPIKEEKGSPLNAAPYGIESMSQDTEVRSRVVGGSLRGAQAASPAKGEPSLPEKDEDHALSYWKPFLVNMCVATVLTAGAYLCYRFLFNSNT
Procedure, shortened: (§1)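 Fluorometric DiFMUP hydrolysis at 30 C in 50 mM Bis-Tris pH 6.0 (ionic strength 50 mM with NaCl), 1 mM DTT, 5% DMSO, 1% PEG8000. DiFMUP fixed at each PTP's Km. Initial rates read at ex 360/em 460 nm across several compound concentrations. No-enzyme control used to correct for nonenzymatic hydrolysis. HePTP was recombinant in-house; PTP1B, Shp1, CD45 and LAR were commercial recombinant enzymes.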

[2] = molecular target: T2, Receptor-type tyrosine-protein phosphatase C (Homo sapiens, UniProt P08575); test: Inhibition of CD45; procedure, shortened: as §1
T2 sequence (P08575 whole entry): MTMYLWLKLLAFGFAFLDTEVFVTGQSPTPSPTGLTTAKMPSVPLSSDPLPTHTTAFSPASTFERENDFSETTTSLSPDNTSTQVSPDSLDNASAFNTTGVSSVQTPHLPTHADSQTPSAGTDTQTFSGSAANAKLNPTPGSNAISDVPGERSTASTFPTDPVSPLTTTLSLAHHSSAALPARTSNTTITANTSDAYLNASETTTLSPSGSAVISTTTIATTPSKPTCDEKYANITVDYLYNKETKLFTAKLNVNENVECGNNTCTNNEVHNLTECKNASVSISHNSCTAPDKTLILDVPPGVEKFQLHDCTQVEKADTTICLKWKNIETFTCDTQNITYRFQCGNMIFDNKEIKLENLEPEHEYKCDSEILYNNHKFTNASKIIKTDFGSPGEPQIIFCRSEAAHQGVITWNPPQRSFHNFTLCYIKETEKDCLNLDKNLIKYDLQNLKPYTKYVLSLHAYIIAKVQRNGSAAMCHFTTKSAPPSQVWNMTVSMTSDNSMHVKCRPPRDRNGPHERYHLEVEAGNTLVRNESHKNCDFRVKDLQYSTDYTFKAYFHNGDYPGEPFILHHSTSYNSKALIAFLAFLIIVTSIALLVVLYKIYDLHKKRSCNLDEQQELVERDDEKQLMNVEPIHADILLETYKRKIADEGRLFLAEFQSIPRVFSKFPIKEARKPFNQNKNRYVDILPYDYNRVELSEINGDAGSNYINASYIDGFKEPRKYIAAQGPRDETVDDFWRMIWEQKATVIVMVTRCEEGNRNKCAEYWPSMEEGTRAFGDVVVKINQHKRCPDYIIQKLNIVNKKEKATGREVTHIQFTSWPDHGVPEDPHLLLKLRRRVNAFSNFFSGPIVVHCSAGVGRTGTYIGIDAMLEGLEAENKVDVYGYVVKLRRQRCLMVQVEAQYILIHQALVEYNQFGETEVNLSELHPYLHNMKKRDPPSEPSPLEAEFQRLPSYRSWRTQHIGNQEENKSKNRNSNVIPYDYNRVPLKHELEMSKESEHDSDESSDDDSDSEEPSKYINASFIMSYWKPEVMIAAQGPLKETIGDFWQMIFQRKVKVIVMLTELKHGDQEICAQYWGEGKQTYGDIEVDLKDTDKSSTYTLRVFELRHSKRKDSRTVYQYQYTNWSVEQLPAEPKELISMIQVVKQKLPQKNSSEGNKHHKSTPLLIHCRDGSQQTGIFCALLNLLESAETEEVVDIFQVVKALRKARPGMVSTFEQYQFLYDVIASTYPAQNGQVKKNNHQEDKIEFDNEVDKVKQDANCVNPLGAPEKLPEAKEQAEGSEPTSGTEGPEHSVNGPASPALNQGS

[3] = molecular target: T3, Tyrosine-protein phosphatase non-receptor type 7 (Homo sapiens, UniProt P35236); test: Inhibition of HePTP; procedure, shortened: as §1
T3 sequence (P35236 whole entry): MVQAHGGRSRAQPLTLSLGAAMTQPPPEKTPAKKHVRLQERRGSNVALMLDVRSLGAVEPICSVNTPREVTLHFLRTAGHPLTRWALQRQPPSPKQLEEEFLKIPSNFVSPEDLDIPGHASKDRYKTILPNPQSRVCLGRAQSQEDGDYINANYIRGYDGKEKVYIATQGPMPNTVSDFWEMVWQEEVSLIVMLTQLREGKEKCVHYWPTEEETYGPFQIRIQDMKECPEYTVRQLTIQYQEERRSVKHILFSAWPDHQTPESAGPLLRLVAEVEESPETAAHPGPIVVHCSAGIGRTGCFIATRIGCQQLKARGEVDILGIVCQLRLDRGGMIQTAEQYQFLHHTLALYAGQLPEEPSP

[4] = molecular target: Receptor-type tyrosine-protein phosphatase F (Homo sapiens, UniProt P10586); test: Inhibition of LAR; procedure, shortened: as §1
Sequence of Receptor-type tyrosine-protein phosphatase F (P10586 whole entry): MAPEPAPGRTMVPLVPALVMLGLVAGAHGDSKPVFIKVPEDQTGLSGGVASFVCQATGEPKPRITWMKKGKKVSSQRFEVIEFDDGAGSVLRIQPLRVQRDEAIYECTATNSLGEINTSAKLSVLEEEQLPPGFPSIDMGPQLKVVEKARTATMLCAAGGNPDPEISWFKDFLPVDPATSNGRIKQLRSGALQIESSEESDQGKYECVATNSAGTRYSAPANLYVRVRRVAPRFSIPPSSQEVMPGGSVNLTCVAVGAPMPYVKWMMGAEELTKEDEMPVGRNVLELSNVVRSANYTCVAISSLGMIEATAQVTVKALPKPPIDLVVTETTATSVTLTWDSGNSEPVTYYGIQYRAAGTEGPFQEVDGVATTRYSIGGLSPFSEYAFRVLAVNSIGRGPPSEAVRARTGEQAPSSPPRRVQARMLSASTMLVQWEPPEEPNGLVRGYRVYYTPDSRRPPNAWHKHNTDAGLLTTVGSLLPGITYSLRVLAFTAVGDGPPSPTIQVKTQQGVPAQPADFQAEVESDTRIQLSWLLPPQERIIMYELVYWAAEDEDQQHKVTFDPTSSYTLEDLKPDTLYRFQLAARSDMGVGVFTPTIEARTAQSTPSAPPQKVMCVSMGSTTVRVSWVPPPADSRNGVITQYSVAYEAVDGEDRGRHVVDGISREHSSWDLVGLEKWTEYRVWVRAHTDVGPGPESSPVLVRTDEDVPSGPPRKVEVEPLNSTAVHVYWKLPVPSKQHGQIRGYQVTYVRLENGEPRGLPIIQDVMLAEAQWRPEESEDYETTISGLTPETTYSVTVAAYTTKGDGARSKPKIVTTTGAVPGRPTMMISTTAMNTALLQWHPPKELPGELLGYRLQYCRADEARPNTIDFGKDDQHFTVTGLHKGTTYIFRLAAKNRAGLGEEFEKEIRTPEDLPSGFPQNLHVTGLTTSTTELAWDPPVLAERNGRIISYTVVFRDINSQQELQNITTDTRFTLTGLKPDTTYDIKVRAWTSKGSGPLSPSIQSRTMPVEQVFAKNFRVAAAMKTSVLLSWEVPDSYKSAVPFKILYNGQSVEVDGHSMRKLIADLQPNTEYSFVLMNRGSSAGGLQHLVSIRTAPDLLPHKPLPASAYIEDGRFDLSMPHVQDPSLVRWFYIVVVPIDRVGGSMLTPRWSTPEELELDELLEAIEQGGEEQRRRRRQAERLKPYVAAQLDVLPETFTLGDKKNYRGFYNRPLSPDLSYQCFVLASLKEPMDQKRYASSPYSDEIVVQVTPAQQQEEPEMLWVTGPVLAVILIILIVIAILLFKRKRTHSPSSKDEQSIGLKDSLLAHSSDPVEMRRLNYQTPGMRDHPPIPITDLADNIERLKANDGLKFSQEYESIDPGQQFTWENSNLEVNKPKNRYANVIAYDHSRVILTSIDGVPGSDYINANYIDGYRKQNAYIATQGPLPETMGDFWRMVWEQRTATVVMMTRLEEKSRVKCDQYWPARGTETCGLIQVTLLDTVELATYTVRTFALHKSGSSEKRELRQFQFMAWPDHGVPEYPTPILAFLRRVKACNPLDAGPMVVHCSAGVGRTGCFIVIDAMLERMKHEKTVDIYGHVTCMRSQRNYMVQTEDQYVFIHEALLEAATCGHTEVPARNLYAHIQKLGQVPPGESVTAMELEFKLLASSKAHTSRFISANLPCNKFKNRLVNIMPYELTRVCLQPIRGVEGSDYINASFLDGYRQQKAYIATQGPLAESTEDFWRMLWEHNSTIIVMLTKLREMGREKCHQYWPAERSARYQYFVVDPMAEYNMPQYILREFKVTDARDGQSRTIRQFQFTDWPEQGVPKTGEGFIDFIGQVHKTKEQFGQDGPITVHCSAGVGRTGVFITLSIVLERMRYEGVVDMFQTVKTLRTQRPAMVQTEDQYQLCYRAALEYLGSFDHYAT

| SMILES | IC50 [1] | IC50 [2] | IC50 [3] | IC50 [4] |
| --- | --- | --- | --- | --- |
| Cc1ccc(-c2oc3cc(O)c(C(=O)O)cc3c2-c2cn(CCCC(=O)Nc3cccc4ccccc34)nn2)cc1 | 0.214 µM | 0.681 µM | 4.07 µM | 36.1 µM |
| COc1ccc(-c2oc3cc(O)c(C(=O)O)cc3c2-c2cn(CCCC(=O)Nc3cccc4ccccc34)nn2)cc1 | 0.19 µM | 0.41 µM | 3.7 µM | 25.5 µM |
| Cc1ccc(-c2oc3cc(O)c(C(=O)O)cc3c2-c2cn(CCCC(=O)Nc3ccc(Cl)c4ccccc34)nn2)cc1 | 0.205 µM | 1.05 µM | 3.69 µM | 23.7 µM |
| COC(=O)c1cc2c(-c3cn(CCCC(=O)Nc4ccc(Cl)c5ccccc45)nn3)c(-c3ccccc3)oc2cc1O | 11.5 µM | 16.2 µM | 32 µM | 44.4 µM |
| COc1ccc2nc(NC(=O)CCCn3cc(-c4c(-c5cccc(C)c5)oc5cc(O)c(C(=O)O)cc45)nn3)sc2c1 | 0.217 µM | 0.877 µM | 6.36 µM | 39.9 µM |
